Source: ChEMBL document CHEMBL1944556, “Natural Product Based 6-Hydroxy-2,3,4,6-tetrahydropyrrolo[1,2-a]pyrimidinium Scaffold as A New Antifungal Template” (ACS Med Chem Lett, 2011)
In brackets after ≈: the same amount, converted by molar mass. Activity calls are given as the source filed them. The calls are words filed in the database; no cut-off is given here.

Tests used:
Candida albicans [1] = experiment: Antifungal activity against amphotericin-B-resistant Candida albicans ATCC 200955; format: functional
Aspergillus fumigatus [2] = experiment: Antifungal activity against Aspergillus fumigatus ATCC 13073; format: functional
Method in brief: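 Panel of 23 fungal strains assayed by the group's previously published protocol. Read-outs in μg/mL are the MIC and the MFC, the lowest concentration that kills the fungus. The highest concentration tested was 160 μg/mL, or 5 μg/mL for some agents.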

Aspergillus niger [3] = experiment: Antifungal activity against Aspergillus niger ATCC 16404 at 5 ug/ml; format: functional, organism-based
Aspergillus flavus [4] = experiment: Antifungal activity against Aspergillus flavus ATCC 204304; format: functional
Method in brief: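 Panel of 23 fungal strains assayed by the group's previously published protocol. Read-outs in μg/mL are the MIC and the MFC, the lowest concentration that kills the fungus.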

Candida albicans [5] = experiment: Antifungal activity against fluconazole-resistant Candida albicans isolate 17 isolated from AIDS patient; format: functional
[6] = system: Cryptococcus bacillisporus; experiment: Antifungal activity against fluconazole-resistant Cryptococcus gattii ATCC 32609; format: functional
Vero = experiment: Cytotoxicity against african green monkey Vero cells; format: cell-based; details: Chlorocebus sabaeus
Cryptococcus neoformans [7] = experiment: Antifungal activity against Cryptococcus neoformans ATCC 66031; format: functional
Aspergillus fumigatus [8] = experiment: Antifungal activity against Aspergillus fumigatus ATCC 90906; format: functional
Method in brief: (§1)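 Read-outs were MIC and MFC, in μg/mL. MFC is the lowest concentration that kills the fungus.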

Candida albicans [9] = experiment: Antifungal activity against Candida albicans ATCC 90028; format: functional; method in brief: as §1
[10] = Selectivity index of IC50 for african green monkey Vero cells to MFC for Cryptococcus neoformans ATCC 90113; format: toxicity, cell-based; details: read-out: Selectivity Index
Method in brief: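 The index is the Vero cell cytotoxicity IC50 divided by the MFC against C. neoformans.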

Cryptococcus neoformans [11] = experiment: Antifungal activity against Cryptococcus neoformans ATCC 90113; format: functional; method in brief: as §1
Aspergillus fumigatus [12] = experiment: Antifungal activity against Aspergillus fumigatus ATCC 90906 at 20 ug/ml; format: functional, organism-based
Candida albicans [13] = experiment: Antifungal activity against Candida albicans ATCC 14053; format: functional; method in brief: as §1
Candida albicans [14] = experiment: Antifungal activity against Candida albicans ATCC 32354; format: functional
Aspergillus fumigatus [15] = experiment: Antifungal activity against Aspergillus fumigatus ATCC 204305; format: functional
Candida albicans [16] = experiment: Antifungal activity against fluconazole-resistant Candida albicans isolate 1 isolated from AIDS patient; format: functional
Candida albicans [17] = experiment: Antifungal activity against Candida albicans ATCC 90028 at 20 ug/ml; format: functional, organism-based
Cryptococcus neoformans [18] = experiment: Antifungal activity against Cryptococcus neoformans ATCC 90113 at 20 ug/ml; format: functional, organism-based
Candida albicans [19] = experiment: Antifungal activity against fluconazole-resistant Candida albicans isolate 17 isolated from AIDS patient at 160 ug/ml; format: functional, organism-based
Aspergillus niger [20] = experiment: Antifungal activity against Aspergillus niger ATCC 16404 at 160 ug/ml; format: functional, organism-based
Nakaseomyces glabratus [21] = experiment: Antifungal activity against intrinsically fluconazole-resistant Candida glabrata ATCC 90030; format: functional
Candida albicans [22] = experiment: Antifungal activity against Candida albicans ATCC 14053 at 160 ug/ml; format: functional, organism-based
Candida albicans [23] = experiment: Antifungal activity against amphotericin-B-resistant Candida albicans ATCC 200955 at 160 ug/ml; format: functional, organism-based
Aspergillus fumigatus [24] = experiment: Antifungal activity against Aspergillus fumigatus ATCC 204305 at 160 ug/ml; format: functional, organism-based
Candida tropicalis [25] = experiment: Antifungal activity against Candida tropicalis ATCC 750; format: functional
Candida parapsilosis [26] = experiment: Antifungal activity against Candida parapsilosis ATCC 22019 at 160 ug/ml; format: functional, organism-based
Candida albicans [27] = experiment: Antifungal activity against Candida albicans ATCC 90028 at 160 ug/ml; format: functional, organism-based
Candida albicans [28] = experiment: Antifungal activity against Candida albicans ATCC 60193; format: functional
Pichia kudriavzevii = experiment: Antifungal activity against intrinsically fluconazole-resistant Candida krusei ATCC 6258; format: functional
Aspergillus fumigatus [29] = experiment: Antifungal activity against Aspergillus fumigatus ATCC 13073 at 160 ug/ml; format: functional, organism-based
Nakaseomyces glabratus [30] = experiment: Antifungal activity against intrinsically fluconazole-resistant Candida glabrata ATCC 90030 at 160 ug/ml; format: functional, organism-based
Candida parapsilosis [31] = experiment: Antifungal activity against Candida parapsilosis ATCC 22019; format: functional; details: Lodderomyces parapsilosis
Candida tropicalis [32] = experiment: Antifungal activity against Candida tropicalis ATCC 750 at 160 ug/ml; format: functional, organism-based
Candida albicans [33] = experiment: Antifungal activity against Candida albicans ATCC 32354 at 160 ug/ml; format: functional, organism-based
Aspergillus flavus [34] = experiment: Antifungal activity against Aspergillus flavus ATCC 204304 at 160 ug/ml; format: functional, organism-based
Candida albicans [35] = experiment: Antifungal activity against Candida albicans ATCC 60193 at 160 ug/ml; format: functional, organism-based
Candida albicans [36] = experiment: Antifungal activity against fluconazole-resistant Candida albicans isolate 1 isolated from AIDS patient at 160 ug/ml; format: functional, organism-based
Aspergillus fumigatus [37] = experiment: Antifungal activity against Aspergillus fumigatus ATCC 90906 at 160 ug/ml; format: functional, organism-based

## C[C@@H]1[C@H](O)[C@@H](C)/C=C/C=C/C=C/C=C/C=C/C=C/C=C/[C@H](O[C@@H]2O[C@H](C)[C@@H](O)[C@H](N)[C@@H]2O)C[C@@H]2O[C@](O)(C[C@@H](O)C[C@@H](O)[C@H](O)CC[C@@H](O)C[C@@H](O)CC(=O)O[C@H]1C)C[C@H](O)[C@H]2C(=O)O [AMPHOTERICIN B]
Candida albicans [1]
  MIC: 1.88 µg/mL (≈ 2.03 µM)
Aspergillus fumigatus [2]
  MFC: 10 µg/mL (≈ 10.8 µM)
  MIC: 1.5 µg/mL (≈ 1.62 µM)
Aspergillus niger [3]
  Activity: inactive
Aspergillus flavus [4]
  MFC: 5 µg/mL (≈ 5.41 µM)
Candida albicans [5]
  MIC: 0.94 µg/mL (≈ 1.02 µM)
[6]
  MFC: 0.57 µg/mL (≈ 0.617 µM)
  MIC: 0.57 µg/mL (≈ 0.617 µM)
Vero
  IC50: 4.7 µg/mL (≈ 5.09 µM)
Cryptococcus neoformans [7]
  MFC: 0.31 µg/mL (≈ 0.335 µM)
  MIC: 0.16 µg/mL (≈ 0.173 µM)

## CCCCCCCCCCCCC1(O)C=CC2=[N+](C)CCCN21.[I-] (centres undefined)
Aspergillus fumigatus [8]
  MFC: 10 µg/mL
  MIC: 5 µg/mL
Candida albicans [9]
  MFC: 10 µg/mL
  MIC: 7.5 µg/mL
[10]
  selectivity ratio: 29
Cryptococcus neoformans [11]
  MFC: 0.63 µg/mL
  MIC: 0.63 µg/mL
Vero
  IC50: 18.3 µg/mL

## CCCCCCCCCCCCCCCCC1(O)C=CC2=[N+](C)CCCN21.[I-] (centres undefined)
Aspergillus fumigatus [8]
  MFC: 5 µg/mL
  MIC: 5 µg/mL
Candida albicans [9]
  MFC: 2.5 µg/mL
  MIC: 2.5 µg/mL
[10]
  selectivity ratio: 13
Cryptococcus neoformans [11]
  MFC: 1.25 µg/mL
  MIC: 1.25 µg/mL
Vero
  IC50: 16 µg/mL

## CCCCCCCCCCCCCCCCCCC1(O)C=CC2=[N+](C)CCCN21.[I-] (centres undefined)
Aspergillus fumigatus [8]
  MIC: 10 µg/mL
Aspergillus fumigatus [12]
  Activity: inactive
Candida albicans [9]
  MFC: 2.5 µg/mL
  MIC: 2.5 µg/mL
[10]
  selectivity ratio: 6
Cryptococcus neoformans [11]
  MFC: 1.97 µg/mL
  MIC: 1.61 µg/mL
Vero
  IC50: 12.3 µg/mL

## CCCCCCCCCCCCCCC1(O)C=CC2=[N+](C)CCCN21.[I-] (centres undefined)
Aspergillus fumigatus [8]
  MFC: 5 µg/mL
  MIC: 1.88 µg/mL
Candida albicans [13]
  MIC: 1.88 µg/mL
Candida albicans [14]
  MFC: 10 µg/mL
Candida albicans [9]
  MIC: 1.88 µg/mL
Aspergillus fumigatus [15]
  MFC: 10 µg/mL
Candida albicans [5]
  MFC: 2.5 µg/mL
[10]
  selectivity ratio: 53
[6]
  MFC: 0.63 µg/mL
  MIC: 0.63 µg/mL
Cryptococcus neoformans [11]
  MFC: 0.31 µg/mL
  MIC: 0.31 µg/mL
Vero
  IC50: 16.5 µg/mL
Candida albicans [16]
  MIC: 1.25 µg/mL
Cryptococcus neoformans [7]
  MFC: 0.31 µg/mL
  MIC: 0.23 µg/mL

## CCCCCCCCCCC1(O)C=CC2=[N+](C)CCCN21.[I-] (centres undefined)
Aspergillus fumigatus [12]
  Activity: inactive
Candida albicans [17]
  Activity: inactive
Candida albicans [9]
  MIC: 20 µg/mL
[10]
  selectivity ratio: 2
Cryptococcus neoformans [11]
  MFC: 10 µg/mL
  MIC: 10 µg/mL
Vero
  IC50: 21.3 µg/mL

## CCCCCCC1(O)C=CC2=[N+](C)CCCN21.[I-] (centres undefined)
Aspergillus fumigatus [12]
  Activity: inactive
Cryptococcus neoformans [18]
  Activity: inactive
Candida albicans [17]
  Activity: inactive
Vero
  IC50: > 25 µg/mL

## OC(Cn1cncn1)(Cn1cncn1)c1ccc(F)cc1F [FLUCONAZOLE]
Candida albicans [19]
  Activity: inactive
Aspergillus niger [20]
  Activity: inactive
Candida albicans [1]
  MIC: 0.35 µg/mL (≈ 1.14 µM)
Nakaseomyces glabratus [21]
  MIC: 45 µg/mL (≈ 147 µM)
Candida albicans [22]
  Activity: inactive
Candida albicans [23]
  Activity: inactive
Candida albicans [13]
  MIC: 0.25 µg/mL (≈ 0.816 µM)
Aspergillus fumigatus [24]
  Activity: inactive
Candida albicans [14]
  MIC: 0.94 µg/mL (≈ 3.07 µM)
Candida tropicalis [25]
  MIC: 13.1 µg/mL (≈ 42.8 µM)
Candida parapsilosis [26]
  Activity: inactive
Candida albicans [27]
  Activity: inactive
Candida albicans [9]
  MIC: 0.51 µg/mL (≈ 1.67 µM)
Candida albicans [28]
  MIC: 0.2 µg/mL (≈ 0.653 µM)
Pichia kudriavzevii
  MFC: 80 µg/mL (≈ 261 µM)
  MIC: 45 µg/mL (≈ 147 µM)
Aspergillus fumigatus [29]
  Activity: inactive
Nakaseomyces glabratus [30]
  Activity: inactive
[6]
  MFC: 50 µg/mL (≈ 163 µM)
  MIC: 50 µg/mL (≈ 163 µM)
Candida parapsilosis [31]
  MIC: 2.8 µg/mL (≈ 9.14 µM)
Cryptococcus neoformans [11]
  MFC: 25 µg/mL (≈ 81.6 µM)
  MIC: 9.38 µg/mL (≈ 30.6 µM)
Candida tropicalis [32]
  Activity: inactive
Candida albicans [33]
  Activity: inactive
Candida albicans [16]
  MIC: 10.4 µg/mL (≈ 33.9 µM)
Aspergillus flavus [34]
  Activity: inactive
Cryptococcus neoformans [7]
  MFC: 12.5 µg/mL (≈ 40.8 µM)
  MIC: 3.91 µg/mL (≈ 12.8 µM)
Candida albicans [35]
  Activity: inactive
Candida albicans [36]
  Activity: inactive
Aspergillus fumigatus [37]
  Activity: inactive
